Measurements: ChEMBL document CHEMBL3608246, “Novel benzidine and diaminofluorene prolinamide derivatives as potent hepatitis C virus NS5A inhibitors” (Eur J Med Chem, 2015)
pEC50, pIC50: −log10 of the molar value. Calls of active or inactive are those of the source. The calls are words filed in the database; no cut-off is given here.

How the values were obtained:
Hepatitis C virus [1] = experiment: Antiviral activity against HCV genotype 2a JFH5a infected in human Huh7.5.1 cells transfected with JFH5a-Rluc-ad34 assessed as reduction in virus proliferation by luciferase reporter gene assay; type: functional, cell-based, Hepacivirus hominis, Huh-7; conditions: Hepatitis C virus, genotype 2a JFH5a, Huh-7
Cytochrome P450 2D6 = Cytochrome P450 2D6 (Homo sapiens, UniProt P10635); experiment: Inhibition of human CYP2D6 by luminometry; type: ADME
Sequence of Cytochrome P450 2D6 (P10635 whole entry): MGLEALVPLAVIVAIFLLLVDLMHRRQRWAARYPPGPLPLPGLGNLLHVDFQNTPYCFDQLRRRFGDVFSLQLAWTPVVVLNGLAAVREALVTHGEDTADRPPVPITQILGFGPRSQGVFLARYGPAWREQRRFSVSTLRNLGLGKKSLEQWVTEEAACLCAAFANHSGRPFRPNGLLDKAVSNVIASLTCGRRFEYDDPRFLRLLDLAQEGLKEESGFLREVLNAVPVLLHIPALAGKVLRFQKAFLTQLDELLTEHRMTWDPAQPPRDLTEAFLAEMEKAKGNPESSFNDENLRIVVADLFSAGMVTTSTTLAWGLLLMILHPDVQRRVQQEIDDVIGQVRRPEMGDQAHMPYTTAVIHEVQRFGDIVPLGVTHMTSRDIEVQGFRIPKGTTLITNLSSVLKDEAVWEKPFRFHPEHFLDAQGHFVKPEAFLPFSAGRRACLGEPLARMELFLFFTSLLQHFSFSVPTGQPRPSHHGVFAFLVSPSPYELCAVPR
Outline: (§1)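 Human CYP1A2, 2C9, 2C19, 2D6 and 3A4 inhibition by P450-Glo luminescent assay per kit protocol; compounds at 100, 50, 10, 5, 1, 0.1 and 0.01 µM; luminometer read-out.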

Cytochrome P450 3A4 = Cytochrome P450 3A4 (Homo sapiens, UniProt P08684); experiment: Inhibition of human CYP3A4 by luminometry; type: ADME; outline: as §1
Sequence of Cytochrome P450 3A4 (P08684 whole entry): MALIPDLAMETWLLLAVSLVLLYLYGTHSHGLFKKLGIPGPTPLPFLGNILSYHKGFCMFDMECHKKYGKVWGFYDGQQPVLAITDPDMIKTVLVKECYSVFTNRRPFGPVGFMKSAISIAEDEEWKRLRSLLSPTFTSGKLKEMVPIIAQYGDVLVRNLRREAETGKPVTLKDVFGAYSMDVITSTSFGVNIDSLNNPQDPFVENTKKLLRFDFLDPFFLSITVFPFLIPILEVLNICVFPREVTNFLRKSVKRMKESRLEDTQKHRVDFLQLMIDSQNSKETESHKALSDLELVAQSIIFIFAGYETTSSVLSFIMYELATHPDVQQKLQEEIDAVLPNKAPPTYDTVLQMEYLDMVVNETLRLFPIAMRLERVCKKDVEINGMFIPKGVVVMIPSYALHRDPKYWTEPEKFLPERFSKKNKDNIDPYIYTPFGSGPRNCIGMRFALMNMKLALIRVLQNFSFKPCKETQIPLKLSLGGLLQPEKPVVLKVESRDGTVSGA

[2] = Half life in Sprague-Dawley rat at 10 mg/kg, po by LC/MS/MS method; type: ADME, organism-based; conditions: in vivo
Outline: (§2)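 Sprague-Dawley rats, 2 male and 1 female per compound per route, parallel design. Vehicle 5% DMSO, 10% solutol, 85% HPBCD; IV 5 mg/kg bolus via tail vein, oral 10 mg/kg. Blood into K2-EDTA tubes at several time points, centrifuged, plasma analysed by LC/MS/MS; non-compartmental analysis.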

Salmonella typhimurium [3] = experiment: Genotoxicity in Salmonella typhimurium TA100 assessed as induction of revertant colonies at 200 ug/plate in presence of S9 mix by Ames test relative untreated control; type: toxicity, organism-based; conditions: salmonella enterica subsp. enterica serovar typhimurium
Outline: (§3)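 Ames test, Maron's method, histidine-requiring S. typhimurium TA98 and TA100, with and without S-9 mix; 200 µg/plate, vehicle and positive controls. Revertant colonies counted in triplicate (mean ± SD, n = 3); factor = treated/vehicle-control colonies; positive if ≥2-fold over vehicle.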

[4] = Stability in human liver microsomes assessed as compound remaining at 1 uM after 0.5 hrs by LC-MS/MS method; type: ADME; conditions: read-out: Stability
Outline: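 Pooled human liver microsomal fraction with β-NADPH, compound at 1 µM, incubated over 30 min; remaining compound in supernatant quantified by LC-MS/MS.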

[5] = Oral bioavailability in Sprague-Dawley rat at 10 mg/kg by LC/MS/MS method; type: ADME, organism-based; conditions: in vivo; outline: as §2
Cytochrome P450 1A2 = target: T1, Cytochrome P450 1A2 (Homo sapiens, UniProt P05177); experiment: Inhibition of human CYP1A2 by luminometry; type: ADME; outline: as §1
T1 sequence (P05177 whole entry): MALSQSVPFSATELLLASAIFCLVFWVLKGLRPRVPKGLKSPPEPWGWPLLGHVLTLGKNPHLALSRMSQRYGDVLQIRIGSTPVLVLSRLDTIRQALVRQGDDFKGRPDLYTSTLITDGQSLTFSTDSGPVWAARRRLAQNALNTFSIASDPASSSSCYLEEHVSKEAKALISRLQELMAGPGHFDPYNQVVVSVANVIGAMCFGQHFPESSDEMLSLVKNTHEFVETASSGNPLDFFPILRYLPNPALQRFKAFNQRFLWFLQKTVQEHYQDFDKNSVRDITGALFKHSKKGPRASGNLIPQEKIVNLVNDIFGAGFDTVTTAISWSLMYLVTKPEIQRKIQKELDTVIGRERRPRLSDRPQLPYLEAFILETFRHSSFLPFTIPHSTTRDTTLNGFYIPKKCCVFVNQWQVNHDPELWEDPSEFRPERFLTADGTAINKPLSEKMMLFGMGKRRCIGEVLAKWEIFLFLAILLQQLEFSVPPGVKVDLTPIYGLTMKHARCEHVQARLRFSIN

Hepatitis C virus [6] = experiment: Antiviral activity against HCV genotype 1b NK/R2AN infected in human Huh7.5.1 cells assessed as reduction in virus replication by luciferase reporter gene assay; type: functional, organism-based, Hepacivirus hominis, subtype 1b NK/R2AN, Huh-7; conditions: Hepatitis C virus, subtype 1b NK/R2AN, Huh-7
Salmonella typhimurium [7] = experiment: Genotoxicity in Salmonella typhimurium TA98 assessed as induction of revertant colonies at 200 ug/plate in presence of S9 mix by Ames test relative untreated control; type: toxicity, organism-based; conditions: salmonella enterica subsp. enterica serovar typhimurium; outline: as §3
Hepatitis C virus [8] = experiment: Antiviral activity against HCV genotype 1b NK/R2AN infected in human Huh7.5.1 cells expressing NS5A L31V mutant assessed as reduction in virus replication at 100 pM to 1 uM by luciferase reporter gene assay; type: functional, organism-based; conditions: Hepacivirus hominis, subtype 1b NK/R2AN, Huh-7
Outline: (§4)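 Daclatasvir-resistant NS5A mutant RNAs were transcribed in vitro and electroporated into Huh7.5.1 cells grown in 12-well plates. At 4 h post-transfection, medium was replaced with DMEM containing serially diluted compounds. Cells were harvested 3 days later and Renilla luciferase activity was measured and normalized to mock-treated cells.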

[9] = Cytotoxicity against CHOK1 cells by WST dye based CCK8 assay; type: cell-based; conditions: Cricetulus griseus, CHO-K1
Outline: (§5)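 CCK-8 survival assay: WST-8 tetrazolium reduced by cellular dehydrogenases to orange formazan, giving living-cell count; compounds tested up to 100 µM maximum.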

[10] = Cytotoxicity against human Huh7.5.1 cells; type: cell-based, Huh-7
Hepatitis C virus [11] = experiment: Antiviral activity against HCV genotype 1b NK/R2AN infected in human Huh7.5.1 cells expressing NS5A Y93H mutant assessed as reduction in virus replication at 100 pM to 1 uM by luciferase reporter gene assay; type: functional, organism-based; conditions: Hepacivirus hominis, subtype 1b NK/R2AN, Huh-7; outline: as §4
Cytochrome P450 2C19 = Cytochrome P450 2C19 (Homo sapiens, UniProt P33261); experiment: Inhibition of human CYP2C19 by luminometry; type: ADME; outline: as §1
Sequence of Cytochrome P450 2C19 (P33261 whole entry): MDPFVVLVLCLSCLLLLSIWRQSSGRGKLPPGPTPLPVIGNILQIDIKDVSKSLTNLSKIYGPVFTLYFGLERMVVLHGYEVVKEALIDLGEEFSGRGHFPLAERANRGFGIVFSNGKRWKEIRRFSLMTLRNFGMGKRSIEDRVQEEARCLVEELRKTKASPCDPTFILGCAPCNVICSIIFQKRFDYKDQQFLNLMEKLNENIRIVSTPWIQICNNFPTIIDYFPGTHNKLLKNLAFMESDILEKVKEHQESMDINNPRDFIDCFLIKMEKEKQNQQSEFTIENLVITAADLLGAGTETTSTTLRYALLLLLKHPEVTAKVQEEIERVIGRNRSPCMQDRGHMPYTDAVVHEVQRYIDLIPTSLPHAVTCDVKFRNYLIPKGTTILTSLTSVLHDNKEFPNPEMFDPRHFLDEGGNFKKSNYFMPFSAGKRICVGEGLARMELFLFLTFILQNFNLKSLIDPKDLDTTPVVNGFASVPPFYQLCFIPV

L929 = experiment: Cytotoxicity against mouse L929 cells by WST dye based CCK8 assay; type: cell-based; outline: as §5
Salmonella typhimurium [12] = experiment: Genotoxicity in Salmonella typhimurium TA98 assessed as induction of revertant colonies at 200 ug/plate in absence of S9 mix by Ames test relative untreated control; type: toxicity, organism-based; conditions: salmonella enterica subsp. enterica serovar typhimurium; outline: as §3
Salmonella typhimurium [13] = experiment: Genotoxicity in Salmonella typhimurium TA100 assessed as induction of revertant colonies at 200 ug/plate in absence of S9 mix by Ames test relative untreated control; type: toxicity, organism-based; conditions: salmonella enterica subsp. enterica serovar typhimurium; outline: as §3
hERG (KCNH2) = hERG (KCNH2) (Homo sapiens, UniProt Q12809); experiment: Inhibition of human ERG at 10 uM by fluorescence polarization assay based ligand binding assay
Sequence of hERG (KCNH2) (Q12809 whole entry): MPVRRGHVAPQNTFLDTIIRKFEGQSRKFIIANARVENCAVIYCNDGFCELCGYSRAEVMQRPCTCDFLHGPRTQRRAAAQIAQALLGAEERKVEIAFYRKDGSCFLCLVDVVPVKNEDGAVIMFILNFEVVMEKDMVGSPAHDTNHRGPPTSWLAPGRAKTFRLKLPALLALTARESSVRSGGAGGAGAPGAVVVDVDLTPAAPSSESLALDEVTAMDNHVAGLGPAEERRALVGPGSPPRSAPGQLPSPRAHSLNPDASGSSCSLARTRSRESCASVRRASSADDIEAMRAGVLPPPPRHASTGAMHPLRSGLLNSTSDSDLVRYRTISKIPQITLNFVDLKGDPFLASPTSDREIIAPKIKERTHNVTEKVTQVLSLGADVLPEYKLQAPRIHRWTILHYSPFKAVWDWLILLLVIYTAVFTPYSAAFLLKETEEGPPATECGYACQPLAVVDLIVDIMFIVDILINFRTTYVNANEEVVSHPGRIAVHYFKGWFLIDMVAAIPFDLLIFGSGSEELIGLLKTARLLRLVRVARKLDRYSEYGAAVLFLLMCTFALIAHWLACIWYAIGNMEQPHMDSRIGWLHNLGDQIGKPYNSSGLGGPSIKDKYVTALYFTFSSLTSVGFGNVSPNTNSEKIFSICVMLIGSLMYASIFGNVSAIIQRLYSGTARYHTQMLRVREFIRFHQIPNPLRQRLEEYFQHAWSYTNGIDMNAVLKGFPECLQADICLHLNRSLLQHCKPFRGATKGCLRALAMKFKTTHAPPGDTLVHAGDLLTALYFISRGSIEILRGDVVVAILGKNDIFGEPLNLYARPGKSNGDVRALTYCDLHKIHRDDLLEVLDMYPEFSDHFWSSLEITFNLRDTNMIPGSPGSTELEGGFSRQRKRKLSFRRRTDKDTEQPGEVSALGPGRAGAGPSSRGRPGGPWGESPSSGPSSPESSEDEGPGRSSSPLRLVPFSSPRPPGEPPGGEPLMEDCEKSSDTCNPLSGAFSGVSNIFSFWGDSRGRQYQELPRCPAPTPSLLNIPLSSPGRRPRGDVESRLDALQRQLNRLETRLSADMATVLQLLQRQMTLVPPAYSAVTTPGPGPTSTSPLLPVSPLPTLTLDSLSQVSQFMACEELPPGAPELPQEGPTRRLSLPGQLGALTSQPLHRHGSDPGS

Vero = experiment: Cytotoxicity against African green monkey Vero cells by WST dye based CCK8 assay; type: cell-based; conditions: Chlorocebus sabaeus; outline: as §5
HFL1 = experiment: Cytotoxicity against human HFL1 cells by WST dye based CCK8 assay; type: cell-based; outline: as §5
Cytochrome P450 2C9 = Cytochrome P450 2C9 (Homo sapiens, UniProt P11712); experiment: Inhibition of human CYP2C9 by luminometry; type: ADME; outline: as §1
Sequence of Cytochrome P450 2C9 (P11712 whole entry): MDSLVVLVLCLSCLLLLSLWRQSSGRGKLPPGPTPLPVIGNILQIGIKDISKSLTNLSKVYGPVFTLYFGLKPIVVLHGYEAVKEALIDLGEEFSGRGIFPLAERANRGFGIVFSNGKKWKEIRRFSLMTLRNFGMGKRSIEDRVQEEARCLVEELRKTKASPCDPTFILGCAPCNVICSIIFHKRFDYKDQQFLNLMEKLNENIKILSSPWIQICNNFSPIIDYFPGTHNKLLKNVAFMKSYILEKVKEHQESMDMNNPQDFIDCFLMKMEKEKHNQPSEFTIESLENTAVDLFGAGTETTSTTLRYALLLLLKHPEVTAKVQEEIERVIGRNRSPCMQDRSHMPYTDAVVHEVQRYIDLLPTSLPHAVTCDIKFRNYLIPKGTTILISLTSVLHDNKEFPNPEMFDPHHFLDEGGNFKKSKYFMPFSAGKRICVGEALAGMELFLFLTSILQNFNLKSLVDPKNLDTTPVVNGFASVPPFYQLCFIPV

[14] = Half life in Sprague-Dawley rat at 5 mg/kg, iv by LC/MS/MS method; type: ADME, organism-based; conditions: in vivo; outline: as §2
[15] = Cytotoxicity against mouse NIH/3T3 cells by WST dye based CCK8 assay; type: cell-based; conditions: NIH3T3; outline: as §5

Question: With `COC(=O)N[C@@H](C(=O)N1CCC[C@H]1C(=O)Nc1ccc2c(c1)C(F)(F)c1cc(NC(=O)[C@@H]3CCCN3C(=O)[C@H](NC(=O)OC)c3ccccc3)ccc1-2)c1ccccc1` as the molecule, how does the pEC50 (Hepatitis C virus [1]) read?
Answer: 10.23

Question: And the pEC50 (Cytochrome P450 2D6)?
Answer: < 4.00

Question: What about the pEC50 (Cytochrome P450 3A4) of the same molecule?
Answer: 6.01

Question: And the half-life [2]?
Answer: 1.68 h

Question: And the “fold change (FC)” value (Salmonella typhimurium [3])?
Answer: 0.9

Question: What about the remaining at 0.5 h, 1 µM [4] of the same molecule?
Answer: 92%

Question: What about the bioavailability [5] of the same molecule?
Answer: 7.6%

Question: And the pEC50 (Cytochrome P450 1A2)?
Answer: < 4.00

Question: What about the pEC50 (Hepatitis C virus [6]) of the same molecule?
Answer: 11.52

Question: What about the “fold change (FC)” value (Salmonella typhimurium [7]) of the same molecule?
Answer: 1.1

Question: What about the inhibition (Hepatitis C virus [8]) of the same molecule?
Answer: Active

Question: What about the pIC50 [9] of the same molecule?
Answer: < 4.00

Question: What about the CC50 [10] of the same molecule?
Answer: > 25 µM

Question: And the inhibition (Hepatitis C virus [11])?
Answer: Active

Question: And the pEC50 (Cytochrome P450 2C19)?
Answer: 4.86

Question: And the pIC50 (L929)?
Answer: < 4.00

Question: What about the “fold change (FC)” value (Salmonella typhimurium [12]) of the same molecule?
Answer: 1.3

Question: And the “fold change (FC)” value (Salmonella typhimurium [13])?
Answer: 0.9

Question: What about the inhibition at 10 µM (hERG (KCNH2)) of the same molecule?
Answer: 39.1%

Question: What about the pIC50 (Vero) of the same molecule?
Answer: < 4.00

Question: And the pIC50 (HFL1)?
Answer: < 4.00

Question: And the pEC50 (Cytochrome P450 2C9)?
Answer: 6.56

Question: And the half-life [14]?
Answer: 0.9 h

Question: What about the pIC50 [15] of the same molecule?
Answer: < 4.00
